pIC50: −log10 of the molar value.
Key:
[1] = test system: A549; experiment: Induction of apoptosis in human A549 cells assessed as early apoptotic cells at 2 nM after 48 hrs by Annexin V-FITC/propidium iodide staining based flow cytometry (reference value: 1.48%); format: functional
[2] = test system: A549; experiment: Cell cycle arrest in human A549 cells assessed as accumulation at G2/M phase at 4 nM after 12 hrs by propidium iodide staining based flow cytometry (reference value: 10.13%); format: functional
Method in brief: (§1)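 A549 seeded in six-well plates at 3 × 10⁵ cells/well and treated for 12 or 24 h; vehicle 0.01% DMSO. Cells fixed overnight in ice-cold 70% ethanol, treated with RNase A at 37 °C for 30 min, then stained with PI at 4 °C for 30 min. About 10 000 events acquired by flow cytometry at 488 nm; three experiments.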

[3] = test system: MDA-MB-231; experiment: Growth inhibition of human MDA-MB-231 cells after 48 hrs by MTT assay; format: functional, cell-based; details: MDA-MB-231, 48 h
Method in brief: (§2)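 MTT assay: log-phase cells plated at 5 × 10³/well for 24 h, then exposed to a range of test concentrations for 48 h. MTT (5 mg/mL) added for 4 h, formazan dissolved in DMSO, absorbance read at 570 nm. IC50 is the concentration giving 50% growth inhibition, from dose-response curves; at least three independent experiments, mean ± SE.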

[4] = test system: A549; experiment: Induction of mitochondrial membrane disruption in human A549 cells assessed as cells with mitochondrial membrane potential loss at 4 nM after 48 hrs by JC1 staining based flow cytometry (reference value: 0.82%); format: functional
[5] = Antiproliferative activity against HLF after 48 hrs by MTT assay; format: cell-based; details: Homo sapiens; method in brief: as §2
[6] = Selectivity index, ratio of IC50 for HLF to IC50 for human A549 cells
Method in brief: (§3)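 MTT assay in normal cells and A549: seeding at 5 × 10³ cells/well for 24 h, 48 h compound exposure, then 5 mg/mL MTT for 4 h, DMSO solubilisation and absorbance at 570 nm. IC50 values came from dose–response curves of at least three independent experiments. Selectivity ratio = IC50 in normal cells / IC50 in A549.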

[7] = test system: BJ; experiment: Antiproliferative activity against human BJ cells after 48 hrs by MTT assay; format: cell-based; method in brief: as §2
[8] = test system: A549; experiment: Induction of apoptosis in human A549 cells assessed as early apoptotic cells at 4 nM after 48 hrs by Annexin V-FITC/propidium iodide staining based flow cytometry (reference value: 1.48%); format: functional
[9] = test system: A549; experiment: Induction of mitochondrial membrane disruption in human A549 cells assessed as cells with mitochondrial membrane potential loss at 8 nM after 48 hrs by JC1 staining based flow cytometry (reference value: 0.82%); format: functional
[10] = Selectivity index, ratio of IC50 for human LO2 cells to IC50 for human A549 cells; format: functional; method in brief: as §3
[11] = test system: A549; experiment: Induction of mitochondrial membrane disruption in human A549 cells assessed as cells with intact mitochondrial membrane at 4 nM after 48 hrs by JC1 staining based flow cytometry (reference value: 99.13%); format: functional
[12] = test system: A549; experiment: Induction of apoptosis in human A549 cells assessed as necrotic cells at 2 nM after 48 hrs by Annexin V-FITC/propidium iodide staining based flow cytometry relative to control; format: functional
[13] = test system: A549; experiment: Induction of apoptosis in human A549 cells assessed as live cells at 4 nM after 48 hrs by Annexin V-FITC/propidium iodide staining based flow cytometry (reference value: 98.49%); format: functional
[14] = test system: A549/CDDP; experiment: Growth inhibition of human A549/CDDP cells after 48 hrs by MTT assay; format: functional, cell-based; method in brief: as §2
[15] = test system: A549; experiment: Induction of apoptosis in human A549 cells assessed as live cells at 4 nM after 24 hrs by Annexin V-FITC/propidium iodide staining based flow cytometry (reference value: 98.84%); format: functional
[16] = test system: A549; experiment: Induction of apoptosis in human A549 cells assessed as late apoptotic cells at 2 nM after 24 hrs by Annexin V-FITC/propidium iodide staining based flow cytometry (reference value: 0.08%); format: functional
[17] = test system: A549; experiment: Growth inhibition of human A549 cells after 48 hrs by MTT assay; format: functional, cell-based; details: A549, 48 h
[18] = test system: HeLa; experiment: Antiproliferative activity against human HeLa cells after 48 hrs by MTT assay; format: functional, cell-based; method in brief: as §2
[19] = test system: RKO; experiment: Growth inhibition of human RKO cells after 48 hrs by MTT assay; format: functional, cell-based; method in brief: as §2
[20] = test system: L02; experiment: Antiproliferative activity against human LO2 cells after 48 hrs by MTT assay; format: cell-based; details: L02, 48 h; method in brief: as §2
[21] = test system: A549; experiment: Cell cycle arrest in human A549 cells assessed as accumulation at G2/M phase at 4 nM after 24 hrs by propidium iodide staining based flow cytometry (reference value: 10.13%); format: functional; method in brief: as §1
[22] = test system: A549; experiment: Induction of mitochondrial membrane disruption in human A549 cells assessed as cells with mitochondrial membrane potential loss at 2 nM after 48 hrs by JC1 staining based flow cytometry (reference value: 0.82%); format: functional
[23] = test system: A549; experiment: Induction of apoptosis in human A549 cells assessed as necrotic cells at 2 nM after 24 hrs by Annexin V-FITC/propidium iodide staining based flow cytometry (reference value: 0.10%); format: functional
[24] = test system: LoVo; experiment: Growth inhibition of human LoVo cells after 48 hrs by MTT assay; format: functional, cell-based; method in brief: as §2
[25] = test system: A549; experiment: Induction of apoptosis in human A549 cells assessed as late apoptotic cells at 4 nM after 48 hrs by Annexin V-FITC/propidium iodide staining based flow cytometry (reference value: 0.03%); format: functional
[26] = test system: A549; experiment: Induction of apoptosis in human A549 cells assessed as necrotic cells at 4 nM after 48 hrs by Annexin V-FITC/propidium iodide staining based flow cytometry relative to control; format: functional
[27] = Inhibition of porcine brain tubulin polymerization measured every 60 secs for 90 mins by DAPI staining based fluorescence assay; parameters: species or system Sus scrofa
Method in brief: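 Purified tubulin was tested in a kit assay. Final buffer: 80 mM PIPES sesquisodium (pH 6.9), 2.0 mM MgCl₂, 0.5 mM EGTA, 1 mM GTP, 10.2% glycerol. Compound (0.1–10 μM) was prewarmed at 37 °C for 1 min before tubulin was added. DAPI reporter fluorescence (ex 340 / em 410 nm) was read every 60 s for 90 min. Area under the curve gave percent inhibition versus control and the IC50.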

[28] = test system: A549; experiment: Induction of apoptosis in human A549 cells assessed as necrotic cells at 4 nM after 24 hrs by Annexin V-FITC/propidium iodide staining based flow cytometry (reference value: 0.10%); format: functional
[29] = test system: A549; experiment: Induction of mitochondrial membrane disruption in human A549 cells assessed as cells with intact mitochondrial membrane at 8 nM after 48 hrs by JC1 staining based flow cytometry (reference value: 99.13%); format: functional
[30] = test system: A549; experiment: Induction of apoptosis in human A549 cells assessed as live cells at 2 nM after 24 hrs by Annexin V-FITC/propidium iodide staining based flow cytometry (reference value: 98.84%); format: functional
[31] = Growth inhibition of human HepG2/DOX cells after 48 hrs by MTT assay; format: functional, cell-based; method in brief: as §2
[32] = Selectivity index, ratio of IC50 for human BJ cells to IC50 for human A549 cells; format: functional; method in brief: as §3
[33] = test system: HCT-116; experiment: Growth inhibition of human HCT116 cells after 48 hrs by MTT assay; format: functional, cell-based; details: HCT-116, 48 h; method in brief: as §2
[34] = test system: A549; experiment: Induction of apoptosis in human A549 cells assessed as late apoptotic cells at 2 nM after 48 hrs by Annexin V-FITC/propidium iodide staining based flow cytometry (reference value: 0.03%); format: functional

C[Se]c1ccc(N(C)c2nc(C)nc3ccccc23)cc1
Activity [1]: 26.51%
Activity [2]: 67.1%
pIC50 [3]: 8.40
Activity [4]: 42.83%
pIC50 [5]: 7.70
Ratio IC50 [6]: 10
pIC50 [7]: 7.72
Activity [8]: 54.14%
Activity [9]: 63.13%
Ratio IC50 [10]: 9.5
Activity [11]: 56.98%
Activity [12]: 3.19%
Activity [13]: 10.31%
pIC50 [14]: 8.05
Activity [15]: 64.86%
Activity [16]: 3.82%
pIC50 [17]: 8.70
pIC50 [18]: 8.52
pIC50 [19]: 8.40
pIC50 [20]: 7.72
Activity [21]: 87.16%
Activity [22]: 15.85%
Activity [23]: 0.9%
pIC50 [24]: 8.05
Activity [25]: 28.75%
Activity [26]: 6.8%
pIC50 [27]: 5.72
Activity [28]: 2.28%
Activity [29]: 36.52%
Activity [30]: 78.97%
pIC50 [31]: 8.10
Ratio IC50 [32]: 9.5
pIC50 [33]: 8.52
Activity [34]: 20.5%

From ChEMBL document CHEMBL4020840, “Synthesis and Biological Evaluation of Selenium-Containing 4-Anilinoquinazoline Derivatives as Novel Antimitotic Agents” (J Med Chem, 2018)
